Assay: AUC (0 to infinity) in healthy white human with CYP2C8*3/*3 genotype at 2 mg, po
Type: ADME, organism-based
Design: dose 2 mg, route oral, time infinity
Conditions: plasma
Outline: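 Healthy Caucasians genotyped for CYP2C8*3 and SLCO1B1 521T>C were given a single oral 2 mg dose of repaglinide, and alcohol, caffeine and grapefruit were withheld. Plasma was sampled before dosing and at 15 times from 0.25 to 24 h. Drug was measured by LC-MS/MS against diclofenac internal standard, linear 0.098–79.139 µg/L. Noncompartmental analysis: Cmax taken as observed; AUC by linear/log-linear trapezoidal rule extrapolated to infinity.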

CCOc1cc(CC(=O)N[C@@H](CC(C)C)c2ccccc2N2CCCCC2)ccc1C(=O)O [REPAGLINIDE]
AUC(0-inf): 72.4 ng·h/mL
